# Rows were chosen to be rich in hits. Some 2.7% of all compounds tested hit in one or more screens of this group.
# PAFAH1B3 FP inh – PAFAH1B3 enzyme inhibitors, primary screen, biochemical, fluorescence polarization, human | AID 492972, 2010 | 340,000 tested, 0.28% active | inhibition, % at 3.39 µM | Platelet-activating factor acetylhydrolase IB subunit alpha1 (Homo sapiens), Q15102 | recombinant PAFAH1B3, FP-rhodamine probe;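 active = inhibition above the screen-wide average of all tested compounds plus 3 SD, cut at about 25% in these data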;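 also: 0% = enzyme with DMSO only and 100% = wells lacking PAFAH1B3 protein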
# Target sequence (Q15102 whole entry, looked up): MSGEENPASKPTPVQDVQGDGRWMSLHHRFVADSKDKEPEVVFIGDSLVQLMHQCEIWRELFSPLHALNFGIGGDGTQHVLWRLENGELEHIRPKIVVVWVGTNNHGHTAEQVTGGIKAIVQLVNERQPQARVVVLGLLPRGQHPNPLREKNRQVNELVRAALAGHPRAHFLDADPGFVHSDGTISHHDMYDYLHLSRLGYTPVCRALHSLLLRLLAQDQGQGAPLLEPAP
# PAFAH1B2 inh – PAFAH1B2 enzyme inhibitors, primary screen, biochemical, fluorescence polarization, human. Platelet-activating factor acetylhydrolase IB subunit alpha2 (Homo sapiens), P68402. recombinant PAFAH1B2, FP-rhodamine activity probe. inhibition, % at 3.39 µM. 340,000 tested, 1.2% active. AID 492953, 2010;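 active = inhibition above the mean of all tested compounds plus 3 SD, cut at about 24% in these data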;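 also: 0% = enzyme with DMSO and 100% = wells lacking PAFAH1B2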
# RBBP9 inh – human RBBP9 inhibitors, primary screen, biochemical, fluorescence polarization, FP-Rh probe, HTS; recombinant RBBP9; Serine hydrolase RBBP9 (Homo sapiens), O75884; AID 1515, 2009; 220,000 tested, 0.2% active; inhibition, % at 7.94 µM;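 active = inhibition above the campaign mean of all tested compounds plus 3 SD, cut at about 14% in these data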;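 also: plate controls were DMSO wells with RBBP9 for no effect and wells lacking RBBP9 protein for full effect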
# Target sequence (O75884 whole entry, looked up): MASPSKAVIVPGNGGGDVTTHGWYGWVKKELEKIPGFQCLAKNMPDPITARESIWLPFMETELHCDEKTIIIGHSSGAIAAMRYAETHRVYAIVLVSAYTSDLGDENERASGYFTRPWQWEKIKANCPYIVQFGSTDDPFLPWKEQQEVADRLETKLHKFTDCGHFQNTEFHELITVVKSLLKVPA
#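 Controls: DMSO-treated enzyme wells and wells lacking RBBP9 | Material: RBBP9 protein | Technique: Fluorescence polarization | Replication: Single well per compound, no replicates | Buffer or medium: Tris-NaCl-Pluronic buffer, pH 8.0 | Timing: 30 min compound preincubation, 45 min probe labeling, 25 °C | Read-out basis: Percent inhibition from mP, scaled between DMSO and no-protein wells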
# PAFAH2 inh – PAFAH2 enzyme inhibitors, primary screen, biochemical, fluorescence polarization, human | Platelet-activating factor acetylhydrolase 2, cytoplasmic (Homo sapiens), Q99487 | inhibition, % at 3.39 µM | 340,000 tested, 0.99% active | recombinant PAFAH2, FP-rhodamine activity probe;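 active = inhibition above the mean over all tested compounds plus 3 SD, cut at about 30% in these data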;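 also: inhibitors block probe labeling of enzyme so polarization drops; 0% = enzyme with DMSO and 100% = wells lacking PAFAH2 protein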
# pPAFAH inh – pPAFAH enzyme inhibitors, primary screen, biochemical, fluorescence polarization, human | Platelet-activating factor acetylhydrolase (Homo sapiens), Q13093 | recombinant pPAFAH, FP-rhodamine probe fluorescence polarization | inhibition, % at 3.39 µM | 330,000 tested, 1.5% active;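 active = inhibition above the mean inhibition across the screen plus 3 SD, cut at about 25% in these data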;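 also: inhibitors block binding of the rhodamine activity-based probe so polarization drops; 0% = enzyme with DMSO and 100% = wells lacking pPAFAH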
# * = called active by the depositor; nt = no result given.
SMILES,PAFAH1B3 FP inh,PAFAH1B2 inh,RBBP9 inh,PAFAH2 inh,pPAFAH inh
O=C(C[C@H]1C[C@H](C(=O)N2CCOCC2)[C@@]2(CCC3CCCC3)c3[nH]c4ccc(Cl)cc4c3CCN2C1=O)NCC12CC3CC(CC(C3)C1)C2,1,-2,nt,-5,3
Nc1nnc(CC(=O)N/N=C/c2cc([N+](=O)[O-])cc(Br)c2O)s1,19,25*,-7,26,28*
CC(C(=O)Nc1ccc2c(c1)OCO2)N(c1ccc(Cl)cc1)S(C)(=O)=O (stereo unspecified),0,5,-6,-2,3
NC(=O)c1ccc(NC(=O)COC(=O)C2(c3ccccc3F)CCCC2)cc1,8,27*,-4,2,-1
C=CCOc1ccc(C2C3=C(CCCC3=O)N(CC(=O)O)C3=C2C(=O)CCC3)cc1OCC,6,2,nt,2,5
CCc1ccccc1NC(=S)NCCSc1ccc(Cl)cc1,-3,37*,-5,4,31*
COc1ccc(NC(=O)C2CC(c3c(F)cccc3Cl)=NO2)cc1 (stereo unspecified),6,6,nt,3,1
O=C(COc1ccc(S(=O)(=O)NC2CCCC2)cc1)N1CCCCC1,-7,2,nt,2,7
O=c1[nH]nc(SCc2cc(Cl)ccc2Cl)c(=O)[nH]1,4,29*,1,1,0
O=C(NNC(=O)C1CC(=O)N(Cc2ccccc2)C1)c1ccc(Br)cc1 (stereo unspecified),-5,-2,nt,-4,8
CC12CC3CC(C)(C1)CC(C(=O)NNC(=O)c1ccncc1)(C3)C2,12,25*,nt,8,3
Cc1ccc(S(=O)(=O)N2[C@@H](c3ccc(Br)cc3)C(C(=O)O)=CC[C@H]2c2ccc(C(C)C)cc2)cc1,-2,89*,nt,15,16
COc1ccc(CCNC(=O)C2CCN(S(=O)(=O)c3ccc(SC)cc3)CC2)cc1,2,3,nt,-2,8
Brc1cc2c(cc1-c1nc3ccccc3s1)OCO2,6,3,nt,0,2
Cc1ccc(C(=O)OCC(=O)c2c[nH]c3ccccc23)cc1,-4,3,-5,22,2
CC(Oc1ccccc1F)C(=O)NNC(=O)c1cccc(S(=O)(=O)N2CCN(C)CC2)c1 (stereo unspecified),-1,7,nt,5,3
COc1ccc(/C=C/C(=O)OCC(=O)NC2CCCC(C)C2C)c(OC)c1 (stereo unspecified),-1,-2,nt,76*,29*
Cc1c(NC(=O)/C(C#N)=C/c2ccc(-c3ccccc3Cl)o2)c(=O)n(-c2ccccc2)n1C,8,-1,-1,2,27*
Cc1cc(C)c(C)c(S(=O)(=O)N2CCC(C(=O)OCC(=O)N3c4ccccc4NC(=O)C3(C)C)CC2)c1C,7,0,-3,3,5
COc1ccccc1NCC(=O)NNC(C)C(=O)Nc1cccc(Cl)c1 (stereo unspecified),-2,6,-3,-1,-2
CCOC(=O)Cc1ccc(NCc2ccc(Cl)cc2)cc1,10,24*,-1,0,3
COCCN1C=C2C(=O)C(C)(OC(=O)c3cccs3)C(=O)C=C2C=C1CCCC(=O)OC (stereo unspecified),7,0,nt,1,7
O=C(NCCc1ccc(Cl)cc1)c1cc2ccccn2n1,6,30*,10,1,0
NC(=O)CSc1ccc(Br)cc1,3,50*,-7,-6,1
CN(C)C(=O)c1cc(C(=O)c2ccc(F)cc2C(F)(F)F)c[nH]1,6,5,nt,2,30*
SMILES,PAFAH1B3 FP inh,PAFAH1B2 inh,RBBP9 inh,PAFAH2 inh,pPAFAH inh
CCCCN(Cc1nc2ccccc2c(=O)[nH]1)C(=O)c1nn(C)c(=O)c2ccccc12,76*,42*,nt,81*,nt
Cc1ccccc1-n1ncc2c1CC(C)(C)CC2NC(=O)CCCN1CCCC1=O (stereo unspecified),4,-6,nt,0,6
O=C(N/N=C/c1ccc(O)cc1O)c1ccc(NC(=O)C2CCCCC2)cc1,37*,33*,nt,-12,23
S=c1[nH]nc(-c2cccc3ccccc23)n1-c1cccnc1,nt,nt,2,nt,5
COc1ccc(/C=N/NC(=O)c2cc(C34CC5CC(CC(C5)C3)C4)[nH]n2)cc1O,-1,29*,-6,6,13
O=C1OCC(c2ccccc2)=C1c1ccc(S(=O)(=O)N2CCOCC2)s1,1,7,-7,10,9
CCN(c1ccc(NC(=O)COC(=O)/C=C/c2ccco2)cc1)C(C)C,15,6,nt,23,10
OC(CNCC1CCCO1)Cn1c2ccccc2c2ccccc21 (stereo unspecified),-5,9,-8,0,3
Cc1ccc([C@@H]2CC=C(C(=O)O)[C@H](c3ccc(C(C)(C)C)cc3)N2S(=O)(=O)c2ccc(C)cc2)cc1,-3,87*,nt,-1,15
Cc1ccc(CSC2=Nc3sccc3C3=NC(=O)CN23)cc1,13,5,-1,8,27*
Cc1ccc(/C=C2/SC(=O)NC2=S)o1,45*,26*,10,60*,nt
CC(C)(C)OC(=O)NCCCC[C@H](NC(=O)c1[nH]cnc1C(=O)Nc1ccccc1)C(=O)OC(C)(C)C,-3,1,nt,-4,12
CC(Sc1ccc(Cl)cc1)C(=O)NCc1ccc2c(c1)OCO2 (stereo unspecified),6,24*,-2,-15,1
Cc1cc([N+](=O)[O-])c2c(c1C)C1C=CCC1C(c1ccccn1)N2 (stereo unspecified),nt,nt,-2,nt,28*
CCOc1ccc(OCC)c(S(=O)(=O)NC2CC(C)(C)NC(C)(C)C2)c1,-3,3,-8,-9,-1
CC(NS(=O)(=O)c1ccc2c(c1)OCCO2)c1ccccc1 (stereo unspecified),6,27*,2,6,8
O=C(COC(=O)Cc1cccs1)Nc1cc(S(=O)(=O)N2CCOCC2)ccc1Cl,5,7,nt,-2,14
Cc1ccsc1/C=C/C1=Cc2c(sc(NC(=O)CSc3n[nH]c(N)n3)c2C#N)C(C)(C)C1,-5,0,-12,12,32*
O=C(COC(=O)c1cnccn1)c1ccc(Br)cc1,4,26*,-3,3,-4
O=c1[nH]c(C2CCN(S(=O)(=O)c3ccccc3C(F)(F)F)CC2)nc2c1nnn2Cc1ccccc1,4,-2,nt,6,0
CCOC(=O)Cn1c(=O)oc2cc(S(=O)(=O)Nc3c(C)cc(C)cc3C)ccc21,6,-1,-8,5,25*
CCN1CCN(C(=O)c2ccc(N3CC4CC(C3)c3cccc(=O)n3C4)c(NC(=O)c3cc(OC)cc(OC)c3)c2)CC1 (stereo unspecified),7,1,nt,5,5
C=CCNC(=S)NC(CC(=O)OC)c1ccc2c(c1)OCO2 (stereo unspecified),3,2,-6,-2,0
O=C(CCCn1c(=O)c2ccccc2n(CC(=O)N2CCN(c3ccccc3)CC2)c1=O)NCc1ccco1,5,-1,-2,4,0
CC(C)CNS(=O)(=O)c1cc2c3c(c1)CC(=O)N3CCC2,13,4,nt,-2,8
Cc1ccc(CS(=O)(=O)Cc2ccc(C(=O)NCCCN3CC(C)CC(C)C3)o2)cc1 (stereo unspecified),2,-6,nt,-2,31*
CCCCCCCCOC(=O)c1ccc(N)cc1,5,8,-2,55*,32*
COc1ccc(-c2coc3c(C)c4oc(=O)c(CCC(=O)O)c(C)c4cc23)cc1,5,4,nt,7,25*

# Source: PubChem
